Laboratory results reported in ChEMBL document CHEMBL2434895, “Design and application of a rigid quinazolone scaffold based on two-face Bim α-helix mimicking” (Eur J Med Chem, 2013).

Legend:
[1] = biological target: Apoptosis regulator Bcl-2 (Homo sapiens, UniProt P10415); experiment: Displacement of FAM-Bid BH3 peptide from recombinant Bcl-2 (unknown origin) expressed in Escherichia coli BL21 after 10 mins by fluorescence polarization assay
[2] = biological target: Induced myeloid leukemia cell differentiation protein Mcl-1 (Homo sapiens, UniProt Q07820); experiment: Displacement of FAM-Bid BH3 peptide from recombinant Mcl-1 (unknown origin) expressed in Escherichia coli BL21 after 10 mins by fluorescence polarization assay
How it was run: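 Mcl-1 FP competition: 55 nM protein with 20 nM FAM-Bid BH3 peptide in 25 mM Tris pH 8.0, 150 mM NaCl, 2 min preincubation. Compounds added as serial dilutions from 10 mM DMSO stock, 10 min incubation, polarization measured. Tracer Kd 13 nM. Ki derived by Wang FP-assay equation.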

Sequence of Induced myeloid leukemia cell differentiation protein Mcl-1 (Q07820 whole entry): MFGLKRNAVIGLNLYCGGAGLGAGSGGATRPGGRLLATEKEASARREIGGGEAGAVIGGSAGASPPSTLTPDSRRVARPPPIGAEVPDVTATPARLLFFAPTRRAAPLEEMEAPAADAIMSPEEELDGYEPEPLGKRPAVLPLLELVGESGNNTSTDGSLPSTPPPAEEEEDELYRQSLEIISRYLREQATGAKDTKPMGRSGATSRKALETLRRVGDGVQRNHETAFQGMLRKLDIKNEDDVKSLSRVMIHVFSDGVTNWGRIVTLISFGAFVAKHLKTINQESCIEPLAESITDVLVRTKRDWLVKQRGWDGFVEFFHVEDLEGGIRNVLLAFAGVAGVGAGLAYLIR
Sequence of Apoptosis regulator Bcl-2 (P10415 whole entry): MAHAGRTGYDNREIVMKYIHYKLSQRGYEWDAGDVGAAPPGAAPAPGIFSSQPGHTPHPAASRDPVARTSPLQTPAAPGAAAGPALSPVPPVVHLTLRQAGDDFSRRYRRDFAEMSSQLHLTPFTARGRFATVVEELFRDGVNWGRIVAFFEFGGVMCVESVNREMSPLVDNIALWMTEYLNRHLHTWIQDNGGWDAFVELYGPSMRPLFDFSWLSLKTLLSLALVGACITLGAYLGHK

Compound | Ki [1] | Ki [2]
O=C(Nc1c(C(=O)NCCCc2ccccc2)cc(O)c(O)c1O)c1ccccc1 | 8040 nM | 3240 nM
O=C1c2ccccc2C(=O)c2c1cc(O)c(O)c2O | 1320 nM | 1210 nM
O=c1c2cc(O)c(O)c(O)c2nc(-c2ccccc2)n1Cc1ccccc1 | 959 nM | 1210 nM
CCCCNC(=O)c1cc(O)c(O)c(O)c1NC(=O)c1ccccc1 | 1920 nM | 1980 nM
Cc1ccc(O)c(Cn2c(-c3ccccc3)nc3c(O)c(O)c(O)cc3c2=O)c1 | 179 nM | 123 nM
CC(C)c1ccc(O)c(Cn2c(-c3ccccc3)nc3c(O)c(O)c(O)cc3c2=O)c1 | 1110 nM | 609 nM
O=c1[nH]cnc2c(O)c(O)c(O)cc12 | 9280 nM | 5980 nM
O=C(Nc1c(C(=O)NCc2ccccc2)cc(O)c(O)c1O)c1ccccc1 | 1320 nM | 2820 nM
